# Assay results reported in ChEMBL document CHEMBL3867438, “Cytotoxic Tirucallane and Apotirucallane Triterpenoids from the Stems of Picrasma quassioides” (J Nat Prod, 2016).
# Activity calls are given as the source filed them. The rule behind the calls is not given here.
# Key:
# [1] = tested on: MKN-28; test: Induction of apoptosis in human MKN28 cells assessed as viable cells at 6 uM after 48 hrs by annexin V-FITC/PI staining based flow cytometry (reference value: 100%); type: functional; conditions: MKN-28, 48 h, read-out: Activity
# Summary of the method: (§1)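 MKN-28 cells (3 × 10^5/well) treated at 2, 6 and 8 μM for 48 h. Stained with annexin V-FITC and PI using a kit per the maker's protocol, then analysed by flow cytometry. Apoptotic populations quantified, early and late apoptosis counted separately. Data given as mean with SD; one-way ANOVA with Tukey's post hoc test.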
# [2] = tested on: MKN-28; test: Induction of apoptosis in human MKN28 cells assessed as late apoptotic cells at 2 uM after 48 hrs by annexin V-FITC/PI staining based flow cytometry (reference value: 0%); type: functional; summary of the method: as §1
# [3] = tested on: MKN-28; test: Induction of apoptosis in human MKN28 cells assessed as early apoptotic cells at 2 uM after 48 hrs by annexin V-FITC/PI staining based flow cytometry (reference value: 0.043%); type: functional; summary of the method: as §1
# [4] = tested on: MKN-28; test: Induction of apoptosis in human MKN28 cells assessed as late apoptotic cells at 8 uM after 48 hrs by annexin V-FITC/PI staining based flow cytometry (reference value: 0%); type: functional; summary of the method: as §1
# [5] = tested on: MKN-28; test: Induction of apoptosis in human MKN28 cells assessed as necrotic cells at 6 uM after 48 hrs by annexin V-FITC/PI staining based flow cytometry (reference value: 0%); type: functional; summary of the method: as §1
# [6] = tested on: MKN-28; test: Induction of apoptosis in human MKN28 cells assessed as necrotic cells at 2 uM after 48 hrs by annexin V-FITC/PI staining based flow cytometry (reference value: 0%); type: functional; summary of the method: as §1
# [7] = tested on: MKN-28; test: Induction of apoptosis in human MKN28 cells assessed as viable cells at 8 uM after 48 hrs by annexin V-FITC/PI staining based flow cytometry (reference value: 100%); type: functional; conditions: MKN-28, 48 h, read-out: Activity; summary of the method: as §1
# [8] = tested on: MKN-28; test: Induction of apoptosis in human MKN28 cells assessed as early apoptotic cells at 8 uM after 48 hrs by annexin V-FITC/PI staining based flow cytometry (reference value: 0.043%); type: functional; summary of the method: as §1
# [9] = tested on: MKN-28; test: Induction of apoptosis in human MKN28 cells assessed as viable cells at 2 uM after 48 hrs by annexin V-FITC/PI staining based flow cytometry (reference value: 100%); type: functional; conditions: MKN-28, 48 h, read-out: Activity; summary of the method: as §1
# [10] = tested on: MKN-28; test: Induction of mitochondrial apoptosis in human MKN28 cells assessed as increase in bax expression level at 2 to 8 uM after 48 hrs by Western blot analysis; type: functional, cell-based
# Summary of the method: (§2)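 MKN-28 cells (1 × 10^6/dish) cultured with compound at 2, 6 and 8 μM for 48 h. Cells lysed for 30 min on ice in RIPA buffer with DTT, PMSF and phosphatase inhibitor, then spun at 14000g, 4 °C, 15 min. Protein measured by BCA. Blots probed for Bcl-2, Bax, Bad, cleaved and pro-caspase-3 and -9, with β-actin as loading control.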
# [11] = tested on: MKN-28; test: Induction of mitochondrial apoptosis in human MKN28 cells assessed as caspase 9 activation at 2 to 8 uM after 48 hrs by Western blot analysis; type: functional, cell-based; summary of the method: as §2
# [12] = tested on: MKN-28; test: Induction of apoptosis in human MKN28 cells assessed as necrotic cells at 8 uM after 48 hrs by annexin V-FITC/PI staining based flow cytometry (reference value: 0%); type: functional; summary of the method: as §1
# [13] = tested on: MKN-28; test: Induction of mitochondrial apoptosis in human MKN28 cells assessed as caspase 3 activation at 2 to 8 uM after 48 hrs by Western blot analysis; type: functional, cell-based; summary of the method: as §2
# [14] = tested on: MKN-28; test: Induction of apoptosis in human MKN28 cells assessed as increase in early apoptotic cells after 48 hrs by annexin V-FITC/PI staining based flow cytometry; type: functional, cell-based; summary of the method: as §1
# [15] = Cytotoxicity against human A549 cells assessed as inhibition of cell proliferation after 48 hrs by MTT assay; type: functional, cell-based; conditions: A549, 48 h
# Summary of the method: (§3)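 Cells grown in DMEM with 10% FBS, 100 U/mL penicillin, 100 μg/mL streptomycin, 37 °C, 5% CO2. Seeded 5 × 10^3 cells/well, 12 h, then exposed to compounds for 48 h. MTT (5 mg/mL stock) added for 4 h at 37 °C, formazan dissolved in DMSO, absorbance read at 570 nm. IC50 relative to untreated control. Triplicate, repeated twice; cis-platinum as positive control.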
# [16] = tested on: MKN-28; test: Induction of apoptosis in human MKN28 cells assessed as early apoptotic cells at 6 uM after 48 hrs by annexin V-FITC/PI staining based flow cytometry (reference value: 0.043%); type: functional; summary of the method: as §1
# [17] = tested on: MKN-28; test: Induction of mitochondrial apoptosis in human MKN28 cells assessed as decrease in bcl-2 expression level at 2 to 8 uM after 48 hrs by Western blot analysis; type: functional, cell-based; summary of the method: as §2
# [18] = Cytotoxicity against human MKN28 cells assessed as inhibition of cell proliferation after 48 hrs by MTT assay; type: functional, cell-based; conditions: MKN-28, 48 h; summary of the method: as §3
# [19] = tested on: MKN-28; test: Induction of apoptosis in human MKN28 cells assessed as late apoptotic cells at 6 uM after 48 hrs by annexin V-FITC/PI staining based flow cytometry (reference value: 0%); type: functional; summary of the method: as §1
# [20] = tested on: MKN-28; test: Induction of mitochondrial apoptosis in human MKN28 cells assessed as increase in bad expression level at 2 to 8 uM after 48 hrs by Western blot analysis; type: functional, cell-based; summary of the method: as §2
# [21] = tested on: MKN-28; test: Induction of apoptosis in human MKN28 cells assessed as increase in late apoptotic cells after 48 hrs by annexin V-FITC/PI staining based flow cytometry; type: functional, cell-based; summary of the method: as §1
# [22] = Cytotoxicity against human MCF7 cells assessed as inhibition of cell proliferation after 48 hrs by MTT assay; type: functional, cell-based; conditions: MCF7, 48 h; summary of the method: as §3
compound,measurement,setting,value
CCO[C@@H]1O[C@@H](C=C(C)C)C[C@H]1[C@@H]1CC=C2[C@]3(C)[C@H](O)C[C@H]4C(C)(C)[C@H](O)CC[C@]4(C)[C@H]3CC[C@]21C,viability at 6 µM,[1],78.9%
same,Activity,[2],2.69%
same,Activity,[3],3.21%
same,Activity,[4],21%
same,Activity,[5],2.51%
same,Activity,[6],0.869%
same,viability at 8 µM,[7],66%
same,Activity,[8],12.4%
same,viability at 2 µM,[9],93.2%
same,Activity,[10],Active
same,Activity,[11],Active
same,Activity,[12],0.685%
same,Activity,[13],Active
same,Activity,[14],Dose-dependent effect
same,IC50,[15],5.6 µM
same,Activity,[16],5.76%
same,Activity,[17],Active
same,IC50,[18],2500 nM
same,Activity,[19],12.6%
same,Activity,[20],Active
same,Activity,[21],Dose-dependent effect
same,IC50,[22],9.1 µM
